≈ marks a conversion by molar mass, not a printed value.
Legend:
Assay type in all cases: functional
[1] = test system: Streptococcus pneumoniae; experiment: Antibacterial activity against Streptococcus pneumoniae by CLSI M100-S17 method
[2] = test system: Moraxella catarrhalis; experiment: Antibacterial activity against Moraxella catarrhalis by CLSI M100-S17 method
[3] = test system: Streptococcus pneumoniae; experiment: Antibacterial activity against Streptococcus pneumoniae assessed as susceptible isolates by CLSI M100-S17 method
Procedure, shortened: (§1)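 CLSI broth microdilution on clinical isolates, using frozen in-house-prepared panels of test and comparator agents. MICs were read after 20 to 24 h incubation at 35°C in ambient air. Susceptible/intermediate categories were assigned by CLSI M100-S17 guidelines.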

[4] = test system: Streptococcus pyogenes; experiment: Antibacterial activity against Streptococcus pyogenes assessed as susceptible isolates by CLSI M100-S17 method; procedure, shortened: as §1
[5] = test system: Streptococcus agalactiae; experiment: Antibacterial activity against Streptococcus agalactiae assessed as susceptible isolates by CLSI M100-S17 method; procedure, shortened: as §1
[6] = test system: Streptococcus pyogenes; experiment: Antibacterial activity against Streptococcus pyogenes by CLSI M100-S17 method
[7] = test system: Streptococcus pneumoniae; experiment: Antibacterial activity against Streptococcus pneumoniae assessed as resistant isolates by CLSI M100-S17 method
Procedure, shortened: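 Clinical isolates were tested by CLSI broth microdilution in frozen, in-house-prepared 96-well panels of the test agent and comparator agents. MICs were read and classed as susceptible, intermediate or resistant using CLSI M100-S17 breakpoints. The value is the share of isolates in each category.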

[8] = test system: Streptococcus pneumoniae; experiment: Antibacterial activity against Streptococcus pneumoniae assessed as intermediate isolates by CLSI M100-S17 method; procedure, shortened: as §1
[9] = test system: Streptococcus agalactiae; experiment: Antibacterial activity against Streptococcus agalactiae by CLSI M100-S17 method
[10] = test system: Staphylococcus epidermidis; experiment: Antibacterial activity against methicillin-susceptible Staphylococcus epidermidis assessed as resistant isolates by CLSI M100-S17 method
[11] = test system: Enterococcus faecalis; experiment: Antibacterial activity against Enterococcus faecalis assessed as susceptible isolates by CLSI M100-S17 method
[12] = test system: Enterococcus faecalis; experiment: Antibacterial activity against Enterococcus faecalis by CLSI M100-S17 method
[13] = test system: Staphylococcus epidermidis; experiment: Antibacterial activity against methicillin-susceptible Staphylococcus epidermidis by CLSI M100-S17 method
[14] = test system: Staphylococcus aureus; experiment: Antibacterial activity against methicillin-resistant Staphylococcus aureus by CLSI M100-S17 method
[15] = test system: Staphylococcus epidermidis; experiment: Antibacterial activity against methicillin-resistant Staphylococcus epidermidis assessed as susceptible isolates by CLSI M100-S17 method
[16] = test system: Enterococcus faecium; experiment: Antibacterial activity against Enterococcus faecium assessed as intermediate isolates by CLSI M100-S17 method
[17] = test system: Staphylococcus aureus; experiment: Antibacterial activity against methicillin-resistant Staphylococcus aureus assessed as intermediate isolates by CLSI M100-S17 method
[18] = test system: Staphylococcus epidermidis; experiment: Antibacterial activity against methicillin-resistant Staphylococcus epidermidis by CLSI M100-S17 method
[19] = test system: Enterococcus faecalis; experiment: Antibacterial activity against Enterococcus faecalis assessed as intermediate isolates by CLSI M100-S17 method
[20] = test system: Staphylococcus aureus; experiment: Antibacterial activity against methicillin-susceptible Staphylococcus aureus assessed as susceptible isolates by CLSI M100-S17 method
[21] = test system: Staphylococcus epidermidis; experiment: Antibacterial activity against methicillin-resistant Staphylococcus epidermidis assessed as intermediate isolates by CLSI M100-S17 method
[22] = test system: Staphylococcus epidermidis; experiment: Antibacterial activity against methicillin-susceptible Staphylococcus epidermidis assessed as intermediate isolates by CLSI M100-S17 method
[23] = test system: Enterococcus faecium; experiment: Antibacterial activity against Enterococcus faecium by CLSI M100-S17 method
[24] = test system: Staphylococcus epidermidis; experiment: Antibacterial activity against methicillin-susceptible Staphylococcus epidermidis assessed as susceptible isolates by CLSI M100-S17 method
[25] = test system: Enterococcus faecalis; experiment: Antibacterial activity against Enterococcus faecalis assessed as resistant isolates by CLSI M100-S17 method
[26] = test system: Staphylococcus aureus; experiment: Antibacterial activity against methicillin-susceptible Staphylococcus aureus assessed as resistant isolates by CLSI M100-S17 method
[27] = test system: Staphylococcus epidermidis; experiment: Antibacterial activity against methicillin-resistant Staphylococcus epidermidis assessed as resistant isolates by CLSI M100-S17 method
[28] = test system: Staphylococcus aureus; experiment: Antibacterial activity against methicillin-resistant Staphylococcus aureus assessed as susceptible isolates by CLSI M100-S17 method
[29] = test system: Staphylococcus aureus; experiment: Antibacterial activity against methicillin-resistant Staphylococcus aureus assessed as resistant isolates by CLSI M100-S17 method
[30] = test system: Staphylococcus aureus; experiment: Antibacterial activity against methicillin-susceptible Staphylococcus aureus by CLSI M100-S17 method
[31] = test system: Enterococcus faecium; experiment: Antibacterial activity against Enterococcus faecium assessed as susceptible isolates by CLSI M100-S17 method
[32] = test system: Staphylococcus aureus; experiment: Antibacterial activity against methicillin-susceptible Staphylococcus aureus assessed as intermediate isolates by CLSI M100-S17 method

## CC1(C)S[C@@H]2[C@H](NC(=O)Cc3ccccc3)C(=O)N2[C@H]1C(=O)O [PENICILLIN G]
[1]
  MIC50: 0.06 µg/mL (≈ 0.179 µM)
  MIC90: 0.25 µg/mL (≈ 0.748 µM)
[2]
  MIC50: > 8 µg/mL
  MIC90: > 8 µg/mL
[3]
  Activity: 79.3%
[4]
  Activity: 100%
[5]
  Activity: 100%
[6]
  MIC: ≤ 0.03 µg/mL
  MIC50: ≤ 0.03 µg/mL
  MIC90: ≤ 0.03 µg/mL
[7]
  Activity: 5%
[8]
  Activity: 15.7%
[9]
  MIC50: 0.06 µg/mL (≈ 0.179 µM)
  MIC90: 0.25 µg/mL (≈ 0.748 µM)

## CN[C@H](CC(C)C)C(=O)N[C@H]1C(=O)N[C@@H](CC(N)=O)C(=O)N[C@H]2C(=O)N[C@H]3C(=O)N[C@H](C(=O)N[C@H](C(=O)O)c4cc(O)cc(O)c4-c4cc3ccc4O)[C@H](O)c3ccc(c(Cl)c3)Oc3cc2cc(c3O[C@@H]2O[C@H](CO)[C@@H](O)[C@H](O)[C@H]2O[C@H]2C[C@](C)(N)[C@H](O)[C@H](C)O2)Oc2ccc(cc2Cl)[C@H]1O [VANCOMYCIN]
[10]
  Activity: 0%
[1]
  MIC50: ≤ 0.25 µg/mL
  MIC90: 0.25 µg/mL (≈ 0.173 µM)
[11]
  Activity: 100%
[12]
  MIC50: 1 µg/mL (≈ 0.69 µM)
  MIC90: 2 µg/mL (≈ 1.38 µM)
[13]
  MIC90: 2 µg/mL (≈ 1.38 µM)
[14]
  MIC50: 1 µg/mL (≈ 0.69 µM)
  MIC90: 1 µg/mL (≈ 0.69 µM)
[15]
  Activity: 100%
[3]
  Activity: 100%
[16]
  Activity: 0%
[4]
  Activity: 100%
[17]
  Activity: 0%
[18]
  MIC90: 2 µg/mL (≈ 1.38 µM)
[19]
  Activity: 0%
[20]
  Activity: 100%
[21]
  Activity: 0%
[6]
  MIC50: 0.5 µg/mL (≈ 0.345 µM)
  MIC90: 0.5 µg/mL (≈ 0.345 µM)
[22]
  Activity: 0%
[23]
  MIC50: 0.5 µg/mL (≈ 0.345 µM)
  MIC90: > 32 µg/mL
[24]
  Activity: 100%
[25]
  Activity: 0%
[26]
  Activity: 0%
[27]
  Activity: 0%
[28]
  Activity: 100%
[29]
  Activity: 0%
[30]
  MIC50: 1 µg/mL (≈ 0.69 µM)
  MIC90: 1 µg/mL (≈ 0.69 µM)
[31]
  Activity: 87.9%
[32]
  Activity: 0%
[9]
  MIC50: ≤ 0.25 µg/mL
  MIC90: 0.25 µg/mL (≈ 0.173 µM)

## C[C@H]1COc2c(N3CCN(C)CC3)c(F)cc3c(=O)c(C(=O)O)cn1c23.C[C@H]1COc2c(N3CCN(C)CC3)c(F)cc3c(=O)c(C(=O)O)cn1c23.O [LEVOFLOXACIN]
[1]
  MIC50: 0.5 µg/mL
  MIC90: 1 µg/mL
[3]
  Activity: 99.4%
[7]
  Activity: 0.6%
[8]
  Activity: 0%

Source: ChEMBL document CHEMBL1649552 (2009)
